Measurements published in ChEMBL document CHEMBL1153798, “Substituted tetrahydroquinolines as potent allosteric inhibitors of reverse transcriptase and its key mutants” (Bioorg Med Chem Lett, 2009).
pIC50: −log10 of the molar value. Each block holds one compound with its values, some of them ahead of it.

Tests used:
[1] = system: Human immunodeficiency virus 1; assay: Ratio of IC50 for HIV1 carrying reverse transcriptase Y181C/G190A mutant to IC50 for wild type HIV1 in the presence of 40% normal human serum; format: functional
[2] = Inhibition of HIV1 reverse transcriptase K103 mutant
[3] = system: Human immunodeficiency virus 1; assay: Ratio of IC50 for HIV1 carrying reverse transcriptase K103N mutant to IC50 for wild type HIV1 in the presence of 40% normal human serum; format: functional
[4] = system: Human immunodeficiency virus 1; assay: Ratio of IC50 for HIV1 carrying reverse transcriptase Y188L mutant to IC50 for wild type HIV1 in the presence of 40% normal human serum; format: functional
[5] = system: Human immunodeficiency virus 1; assay: Ratio of IC50 for HIV1 carrying reverse transcriptase […]/ Y181C/G190A mutant to IC50 for wild type HIV1 in the presence of 40% normal human serum; format: functional
[6] = system: Human immunodeficiency virus 1; assay: Ratio of IC50 for HIV1 carrying reverse transcriptase G190S mutant to IC50 for wild type HIV1 in the presence of 40% normal human serum; format: functional
[7] = system: Human immunodeficiency virus 1; assay: Antiviral activity against HIV1 carrying reverse transcriptase G190S mutant infected human MT4 cells by phenoscreen assay in the presence of 40 percent normal human serum; details: Human immunodeficiency virus 1, MT4
[8] = Half life in Sprague-Dawley rat at 10 mg/kg, po and 2 mg/kg, iv; format: ADME, organism-based; details: in vivo
[9] = system: Human immunodeficiency virus 1; assay: Antiviral activity against HIV1 carrying reverse transcriptase K103N/P225H mutant infected human MT4 cells by phenoscreen assay in the presence of 40 percent normal human serum; format: functional, organism-based; details: Human immunodeficiency virus 1, MT4
Procedure, shortened: (§1)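 Phenotypic recombinant-virus assay (Phenoscreen, Monogram Bioscience), run with 40% normal human serum present. IC50 is the compound concentration in cell culture that inhibits viral replication by 50%.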

[10] = system: Human immunodeficiency virus 1; assay: Antiviral activity against HIV1 carrying reverse transcriptase […] mutant infected human MT4 cells by phenoscreen assay in the presence of 40 percent normal human serum; format: functional, organism-based; details: Human immunodeficiency virus 1, MT4; procedure, shortened: as §1
[11] = system: Human immunodeficiency virus 1; assay: Antiviral activity against HIV1 carrying reverse transcriptase K103N/V179E mutant infected human MT4 cells by phenoscreen assay in the presence of 40 percent normal human serum; format: functional, organism-based; details: Human immunodeficiency virus 1, MT4; procedure, shortened: as §1
[12] = system: Human immunodeficiency virus 1; assay: Antiviral activity against HIV1 carrying reverse transcriptase K101E/G190A mutant infected human MT4 cells by phenoscreen assay in the presence of 40 percent normal human serum; details: Human immunodeficiency virus 1, MT4
[13] = system: Human immunodeficiency virus 1; assay: Antiviral activity against HIV1 carrying reverse transcriptase G190A mutant infected human MT4 cells by phenoscreen assay in the presence of 40 percent normal human serum; details: Human immunodeficiency virus 1, MT4
[14] = system: Human immunodeficiency virus 1; assay: Antiviral activity against HIV1 carrying reverse transcriptase K103N mutant infected human MT4 cells by phenoscreen assay in the presence of 40 percent normal human serum; format: functional, organism-based; details: Human immunodeficiency virus 1, MT4; procedure, shortened: as §1
[15] = system: Human immunodeficiency virus 1; assay: Antiviral activity against HIV1 carrying reverse transcriptase Y188L mutant infected human MT4 cells by phenoscreen assay in the presence of 40 percent normal human serum; format: functional, organism-based; details: Human immunodeficiency virus 1, MT4; procedure, shortened: as §1
[16] = system: Human immunodeficiency virus 1; assay: Ratio of IC50 for HIV1 carrying reverse transcriptase K103N/Y181C mutant to IC50 for wild type HIV1 in the presence of 40% normal human serum; format: functional
[17] = system: Human immunodeficiency virus 1; assay: Antiviral activity against HIV1 carrying reverse transcriptase Y181C mutant infected human MT4 cells by phenoscreen assay in the presence of 40 percent normal human serum; format: functional, organism-based; details: Human immunodeficiency virus 1, MT4; procedure, shortened: as §1
[18] = system: Human immunodeficiency virus 1; assay: Ratio of IC50 for HIV1 carrying reverse transcriptase K103N/G190A mutant to IC50 for wild type HIV1 in the presence of 40% normal human serum; format: functional
[19] = system: Human immunodeficiency virus 1; assay: Antiviral activity against HIV1 R8 infected human MT4 cells assessed as drug level required for 95% inhibition in the presence of 10% fetal bovine serum; format: functional
Procedure, shortened: (§2)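 Spread assay: MT-4 human T-lymphoid cells in RPMI 1640 with either 10% FBS or 50% NHS; CIC95 taken as the concentration blocking >95% of virus spread. Wild-type virus H9IIIB or R8 as stated per line. Geometric mean of at least two determinations, individual values within 25% of the mean.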

[20] = system: Human immunodeficiency virus 1; assay: Antiviral activity against HIV1 infected human MT4 cells by phenoscreen assay in the presence of 40 percent normal human serum; format: functional, organism-based; details: Human immunodeficiency virus 1, MT4
[21] = system: Human immunodeficiency virus 1; assay: Antiviral activity against HIV1 carrying reverse transcriptase K103N/G190A mutant infected human MT4 cells by phenoscreen assay in the presence of 40 percent normal human serum; format: functional, organism-based; details: Human immunodeficiency virus 1, MT4; procedure, shortened: as §1
[22] = system: Human immunodeficiency virus 1; assay: Ratio of IC50 for HIV1 carrying reverse transcriptase K103N/V179E mutant to IC50 for wild type HIV1 in the presence of 40% normal human serum; format: functional
[23] = system: Human immunodeficiency virus 1; assay: Antiviral activity against HIV1 carrying reverse transcriptase K101E/ Y181C/G190A mutant infected human MT4 cells by phenoscreen assay in the presence of 40 percent normal human serum; details: Human immunodeficiency virus 1, MT4
[24] = system: Human immunodeficiency virus 1; assay: Antiviral activity against HIV1 R8 infected human MT4 cells assessed as drug level required for 95% inhibition in the presence of 50% normal human serum; format: functional; procedure, shortened: as §2
[25] = system: Human immunodeficiency virus 1; assay: Antiviral activity against HIV1 carrying reverse transcriptase V106A/G190A/F227L mutant infected human MT4 cells by phenoscreen assay in the presence of 40 percent normal human serum; format: functional, organism-based; details: Human immunodeficiency virus 1, MT4; procedure, shortened: as §1
[26] = system: Human immunodeficiency virus 1; assay: Ratio of IC50 for HIV1 carrying reverse transcriptase K103N/P225H mutant to IC50 for wild type HIV1 in the presence of 40% normal human serum; format: functional
[27] = system: Human immunodeficiency virus 1; assay: Antiviral activity against HIV1 carrying reverse transcriptase Y181C/G190A mutant infected human MT4 cells by phenoscreen assay in the presence of 40 percent normal human serum; format: functional, organism-based; details: Human immunodeficiency virus 1, MT4; procedure, shortened: as §1
[28] = system: Human immunodeficiency virus 1; assay: Ratio of IC50 for HIV1 carrying reverse transcriptase […]/G190A mutant to IC50 for wild type HIV1 in the presence of 40% normal human serum; format: functional
[29] = system: Human immunodeficiency virus 1; assay: Antiviral activity against HIV1 carrying reverse transcriptase […]/G190A mutant infected human MT4 cells in the presence of 40 percent normal human serum; format: functional; procedure, shortened: as §1
[30] = system: Human immunodeficiency virus 1; assay: Ratio of IC50 for HIV1 carrying reverse transcriptase G190A mutant to IC50 for wild type HIV1 in the presence of 40% normal human serum; format: functional
[31] = system: Human immunodeficiency virus 1; assay: Ratio of IC50 for HIV1 carrying reverse transcriptase Y181C mutant to IC50 for wild type HIV1 in the presence of 40% normal human serum; format: functional
Rattus norvegicus = assay: Hepatic clearance in rat at 10 mg/kg, po and 2 mg/kg, iv; details: in vivo
[32] = system: Human immunodeficiency virus 1; assay: Ratio of IC50 for HIV1 carrying reverse transcriptase V106A/G190A/F227L mutant to IC50 for wild type HIV1 in the presence of 40% normal human serum; format: functional
[33] = system: Human immunodeficiency virus 1; assay: Ratio of IC50 for HIV1 carrying reverse transcriptase […] mutant to IC50 for wild type HIV1 in the presence of 40% normal human serum; format: functional
[34] = system: Human immunodeficiency virus 1; assay: Antiviral activity against HIV1 carrying reverse transcriptase K103N/ Y181C/G190A mutant infected human MT4 cells by phenoscreen assay in the presence of 40 percent normal human serum; format: functional, organism-based; details: Human immunodeficiency virus 1, MT4; procedure, shortened: as §1
[35] = system: Human immunodeficiency virus 1; assay: Antiviral activity against HIV1 3B infected human MT4 cells assessed as drug level required for 95% inhibition in the presence of 10% fetal bovine serum; format: functional; procedure, shortened: as §2
[36] = Protein binding in human plasma; format: ADME, cell-free; details: read-out: PB
[37] = system: Human immunodeficiency virus 1; assay: Antiviral activity against HIV1 3B infected human MT4 cells assessed as drug level required for 95% inhibition in the presence of 50% normal human serum; format: functional; procedure, shortened: as §2

SMILES: CS(=O)(=O)c1ccc(NC(=O)CSC(=O)N2CCCc3cc(Cl)cc(Cl)c32)c(Cl)c1
fold change (FC) [1]: >56
pIC50 [2]: 8.52
fold change (FC) [3]: 0.4
fold change (FC) [4]: >56
fold change (FC) [5]: >56
fold change (FC) [6]: >56
pIC50 [7]: < 6.60
half-life [8]: 1.7 h
pIC50 [9]: 8.03
pIC50 [10]: 7.30
pIC50 [11]: 8.12
pIC50 [12]: < 6.60
pIC50 [13]: 6.80
pIC50 [14]: 8.70
pIC50 [15]: < 6.60
fold change (FC) [16]: 33.2
pIC50 [17]: 7.06
fold change (FC) [18]: 21.3
Activity [19]: 5.6 nM
pIC50 [20]: 8.35
pIC50 [21]: 7.24
fold change (FC) [22]: 1.7
pIC50 [23]: < 6.60
Activity [24]: 5.7 nM
pIC50 [25]: < 6.60
fold change (FC) [26]: 2.1
pIC50 [27]: < 6.60
fold change (FC) [28]: >56
fold change (FC) [29]: >56
fold change (FC) [30]: 34.8
fold change (FC) [31]: 19
CL (Rattus norvegicus): 84 mL/min/kg
fold change (FC) [32]: >56
fold change (FC) [33]: 11
pIC50 [34]: < 6.60

SMILES: NCCCNC(=O)c1ccc(NC(=O)CSC(=O)N2CCCc3cc(Cl)cc(Cl)c32)c(Cl)c1
Activity [19]: 97 nM
Activity [24]: 34 nM

SMILES: O=C(CSC(=O)N1CCCc2cc(Cl)cc(Cl)c21)Nc1ccc(C(=O)NCc2ccccc2)cc1Cl
Activity [19]: 63 nM
Activity [24]: 307 nM

fraction unbound [36]: 0.01
SMILES: Cc1ccc2c(c1)CCCN2C(=O)SCC(=O)Nc1ccc(S(N)(=O)=O)cc1Cl
ID95 [35]: 78 nM
ID95 [37]: 396 nM

SMILES: NS(=O)(=O)c1ccc(NC(=O)COC(=O)N2CCCc3cc(Cl)cc(Cl)c32)c(Cl)c1
pIC50 [2]: 7.68
Activity [35]: 187 nM
Activity [37]: 2.5 µM

SMILES: NS(=O)(=O)c1ccc(NC(=O)CNC(=O)N2CCCc3cc(Cl)cc(Cl)c32)c(Cl)c1
Activity [35]: 562 nM
Activity [37]: >10 µM

SMILES: NS(=O)(=O)c1ccc(NC(=O)CSC(=O)N2CCCc3cccc(Cl)c32)c(Cl)c1
pIC50 [2]: 8.40
ID95 [35]: 23 nM
ID95 [37]: 47 nM

SMILES: O=C(CSC(=O)N1CCCc2cc(Cl)cc(Cl)c21)Nc1ccccc1Cl
ID95 [35]: 125 nM
ID95 [37]: 406 nM
